In ChEMBL document CHEMBL4513216, “Probing the Open Global Health Chemical Diversity Library for Multistage-Active Starting Points for Next-Generation Antimalarials” (ACS Infect Dis, 2020):

Assay: Toxicity liver stage against HepG2, at 10uM
Format: cell-based
Design: test concentration 10 uM, cell line HepG2-A16-CD81EGFP
Conditions: human, HepG2-A16-CD81EGFP cells; read-out: INHIBITION
Outline: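 Uninfected HepG2-A16-CD81EGFP cells, 3 × 10^3 per well, 1536-well, plated on prespotted compound at 10 μM final, parasite-free screening media added to match infected plates; puromycin 10 μM positive, DMSO 0.5% negative; run in parallel with 48 h PbLuc assay at 37 °C, 5% CO2; viability by CellTiter-Glo luminescence, normalized to controls.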

SMILES: O=C1CCCc2cc(-c3csc(CCN4CCOC4=O)n3)ccc2N1
- cytotoxicity at 10 µM: 0.196%

SMILES: Cc1ccc(C(CC(=O)O)NC(=O)CCc2cccs2)cc1 (stereo not given)
- cytotoxicity at 10 µM: -4.32%

SMILES: COCC(=O)Nc1ccc(-c2noc([C@@H]3CCCN3CC(C)C)n2)cn1
- cytotoxicity at 10 µM: 5.82%

SMILES: COCCCNC(=O)Nc1ncc(-c2cccc(OC)c2)n1CCOC
- cytotoxicity at 10 µM: 18.6%

SMILES: O=C(NCc1ccccc1)NCC1CCN(Cc2ccsc2)CC1
- cytotoxicity at 10 µM: -14.1%

SMILES: CCc1ccc(S(=O)(=O)NCCOc2ccc3nnc(C)n3n2)s1
- cytotoxicity at 10 µM: -6.98%

SMILES: CCc1ccc(C(=O)N2CCCC3(CCCC(=O)N3C)C2)cc1 (stereo not given)
- cytotoxicity at 10 µM: -5.72%

SMILES: O=C(c1cc(-n2cnnn2)ccc1Cl)N1CCOCC1
- cytotoxicity at 10 µM: 6.22%

SMILES: COCCCNC(=O)c1c(-n2cnnn2)sc2c1CCC2
- cytotoxicity at 10 µM: 11.4%

SMILES: COc1ccc(-c2ccnc3nc(N4CCCCC4)[nH]c(=O)c23)cc1
- cytotoxicity at 10 µM: 5.31%

SMILES: CCN(CC)CCNC(=O)c1cc(OC)c2ccoc2c1
- cytotoxicity at 10 µM: -0.971%

SMILES: NC(=O)C1(CCCc2ccccn2)CCCN(CCO)C1 (stereo not given)
- cytotoxicity at 10 µM: 3.38%

SMILES: CC(=O)NCC(=O)N1C[C@@H]2CC[C@H](Oc3ccccc3Cl)[C@@H]2C1
- cytotoxicity at 10 µM: 9.16%

SMILES: O=C(Cc1ccsc1)N1CCC(O)(CN2CCc3ccccc3C2)C1 (stereo not given)
- cytotoxicity at 10 µM: -7.27%

SMILES: CC(=O)N1C[C@@H](c2ccsc2)[C@@H]2CN(CC3CCCCC3)CC[C@@H]21
- cytotoxicity at 10 µM: -7.99%

SMILES: c1cnc(N2CCC(OCC3CCCCO3)CC2)nc1 (stereo not given)
- cytotoxicity at 10 µM: -11.4%

SMILES: NC(=O)N1CCCN(CCCSCc2ccccc2)CC1
- cytotoxicity at 10 µM: -2.17%

SMILES: Cc1cnn(C2CCCN(C(=O)c3cc(-c4ccco4)[nH]n3)C2)c1 (stereo not given)
- cytotoxicity at 10 µM: -9.48%

SMILES: CS(=O)(=O)c1ccc2c(c1)N(C(=O)Cc1cccc(F)c1)CCC2
- cytotoxicity at 10 µM: 14.9%

SMILES: CCOc1c(F)cccc1C(=O)N(CC)C(C)c1ccncc1 (stereo not given)
- cytotoxicity at 10 µM: 11%

SMILES: O=C(Cn1cc(C2CC2)nn1)N(Cc1ccco1)Cc1cccs1
- cytotoxicity at 10 µM: -13.3%

SMILES: O=C(c1ccc(CN2CCCCC2)cc1)N1CCCC1c1cccs1 (stereo not given)
- cytotoxicity at 10 µM: -7.15%

SMILES: COc1ccc(CN(C(=O)CCC(C)C)c2cnn(C)c2)c(OC)c1
- cytotoxicity at 10 µM: -1.35%

SMILES: Cc1cc(C)c(S(=O)(=O)Nc2c(C)noc2C)cc1C(=O)O
- cytotoxicity at 10 µM: -8.18%

SMILES: CCCNC(=O)c1cc(Br)c2c(c1)OCCO2
- cytotoxicity at 10 µM: 9.65%

SMILES: CN(C)c1ncccc1CNC(=O)N(Cc1ccccc1F)C1CC1
- cytotoxicity at 10 µM: 2.6%

SMILES: CN(CCC(F)(F)F)C(=O)C1CSCN1C(=O)C(C)(C)C (stereo not given)
- cytotoxicity at 10 µM: 9.07%

SMILES: Cc1noc(C(C)C)c1C(=O)NS(=O)(=O)c1cccnc1
- cytotoxicity at 10 µM: 0.345%

SMILES: CC(C)CN1CCC(NC(=O)c2ccc(F)cc2F)CC1
- cytotoxicity at 10 µM: -3.1%

SMILES: CN(C)CC1CN(c2ncnc3ccsc23)CCO1 (stereo not given)
- cytotoxicity at 10 µM: 12%

SMILES: O=C(NCc1ccc(Cl)cc1Cl)NCC1(O)CCSC1 (stereo not given)
- cytotoxicity at 10 µM: -9.12%

SMILES: CCN(CC1CCOC1)C(=O)c1cc(OC)c2c(c1)OCCO2 (stereo not given)
- cytotoxicity at 10 µM: -7.35%

SMILES: COc1cc(C(=O)N(C)Cc2cc(C(=O)O)c(C)o2)cc(OC)c1OC
- cytotoxicity at 10 µM: -1.76%

SMILES: CS(=O)(=O)CCN(CCc1cccc(F)c1)C1CC1
- cytotoxicity at 10 µM: 11.4%

SMILES: Cc1csc(NC(=O)C2CCN(Cc3cccc4c3OCCO4)CC2)n1
- cytotoxicity at 10 µM: -17.9%

SMILES: CCS(=O)(=O)NC(CCSC)C(=O)Nc1ccc(C)cc1C (stereo not given)
- cytotoxicity at 10 µM: -8.9%

SMILES: CN(Cc1cccc(F)c1)C(=O)CS(=O)(=O)Cc1c(Cl)cccc1Cl
- cytotoxicity at 10 µM: -2.81%

SMILES: O=C(O)CC(NC(=O)c1cc(Br)c[nH]1)c1ccccc1 (stereo not given)
- cytotoxicity at 10 µM: 1.22%

SMILES: Cc1ccc(C)c2c(O)cc(CNCC(=O)N3CCCC3)nc12
- cytotoxicity at 10 µM: -12.4%

SMILES: COCC(NC1CSCCSC1)c1ccnn1C (stereo not given)
- cytotoxicity at 10 µM: 4.34%

SMILES: COc1ccc(OC)c(-c2nc(CN(C)Cc3noc(C)n3)c(C)o2)c1
- cytotoxicity at 10 µM: -3.7%

SMILES: COC(=O)CNC(=O)N1CCC2(CC1)CC(c1ccccc1)CN(C)C2 (stereo not given)
- cytotoxicity at 10 µM: 0.761%

SMILES: CN(Cc1ccn[nH]1)C(=O)CCC(=O)NC1CCCC1
- cytotoxicity at 10 µM: 0.324%

SMILES: Cc1ccc(C(=O)N2CCC(C(F)(F)F)CC2)cc1N1CCNC1=O
- cytotoxicity at 10 µM: 2.01%

SMILES: COC(=O)[C@@H]1C[C@H](NC(=O)c2cc(=O)[nH]c3ccc(C)cc23)CN1C
- cytotoxicity at 10 µM: 6.46%

SMILES: CCN1CCC2(CCC1=O)CN(c1cnc3ccccc3n1)CCN2C (stereo not given)
- cytotoxicity at 10 µM: 1.79%

SMILES: Oc1cc(CCC2CCCCN2)cc(-c2cccnc2)c1 (stereo not given)
- cytotoxicity at 10 µM: 4.11%

SMILES: Cc1ccc2nc(C)c(C)c(C(=O)NCCCn3cnnc3)c2c1
- cytotoxicity at 10 µM: -2.89%

SMILES: C=C(C)COc1ccccc1C(=O)NCCCc1nnn[nH]1
- cytotoxicity at 10 µM: -1.82%

SMILES: Cc1nonc1CN(C)Cc1nc(-c2ccccc2Cl)oc1C
- cytotoxicity at 10 µM: -3.04%

SMILES: O=C1CCC2(CCN(Cc3ccc(F)cc3Cl)CC2)CN1CCO
- cytotoxicity at 10 µM: 5.29%

SMILES: Cc1nc2cc(C(=O)N3C[C@@H](C(=O)O)[C@H](c4ccncc4)C3)ccc2[nH]1
- cytotoxicity at 10 µM: 0.682%

SMILES: Cc1ccc(C2(O)CCN(C(=O)Cn3cc(C)c(=O)[nH]c3=O)CC2)nc1
- cytotoxicity at 10 µM: -7.22%

SMILES: c1ccc(C(Cn2cccn2)Nc2cnccn2)cc1 (stereo not given)
- cytotoxicity at 10 µM: 2.99%

SMILES: Cc1ccc(C(=O)Nc2cn[nH]c2)cc1
- cytotoxicity at 10 µM: -8.83%

SMILES: Cc1cc(C)n(CC2CCCN2C(=O)CCc2nccs2)n1 (stereo not given)
- cytotoxicity at 10 µM: -7.07%

SMILES: Cc1cnn(CC2CCCN2Cc2nc(N)c3ccccc3n2)c1 (stereo not given)
- cytotoxicity at 10 µM: -29.5%

SMILES: CS(=O)(=O)c1ccc(OCCCN2CCc3cncnc3C2)cc1
- cytotoxicity at 10 µM: -15.3%

SMILES: COc1ccc(C(O)CN2CC(n3nc(C)cc3C)C2)cc1 (stereo not given)
- cytotoxicity at 10 µM: -15.3%

SMILES: CCn1cc(CN2CCCN(C(=O)CCc3ccncc3)CC2)cn1
- cytotoxicity at 10 µM: -11.1%

SMILES: CC(C)n1ccnc1CN1CCCN(C(=O)c2nccnc2N)CC1
- cytotoxicity at 10 µM: -7.26%

SMILES: CC(NC(=O)NCCCc1n[nH]c(N)c1C#N)c1ccccc1 (stereo not given)
- cytotoxicity at 10 µM: -7.21%

SMILES: Cc1nn(C)cc1CCC(=O)N1CCCC(n2cncn2)C1 (stereo not given)
- cytotoxicity at 10 µM: 1.9%

SMILES: Cc1nc(C)n(C2CCCN(C(=O)c3ccccc3C)C2)n1 (stereo not given)
- cytotoxicity at 10 µM: 1.59%

SMILES: CC(=O)Nc1nc(C(=O)Nc2ccc(F)cc2)cs1
- cytotoxicity at 10 µM: 6.47%

SMILES: O=C(CN(C1=NCCCC1)c1ccccc1)c1ccc(OC(F)F)cc1
- cytotoxicity at 10 µM: 2.88%

SMILES: CNC(=O)[C@@H]1CCO[C@@H]2CCN(Cc3ccsc3)C[C@H]21
- cytotoxicity at 10 µM: -78.3%

SMILES: C[C@@H]1C(=O)NC[C@H]2CN(Cc3ccc4c(c3)OCO4)C[C@H]21
- cytotoxicity at 10 µM: 1.44%

SMILES: CN(C)CCn1c2c(ccc1=O)CC(NCc1cnn(C)c1)CC2 (stereo not given)
- cytotoxicity at 10 µM: -105%

SMILES: Cc1cnc(N2CCc3cc(C(=O)O)c(N(C)C)nc3CC2)nc1
- cytotoxicity at 10 µM: -104%

SMILES: Cc1ccc(C(=O)N2C[C@@H]3OCCN(C)[C@@H]3C2)cn1
- cytotoxicity at 10 µM: -68.3%

SMILES: Cn1ccnc1CN1CCC(F)(F)C2(CCN(c3cccnc3)C2)C1 (stereo not given)
- cytotoxicity at 10 µM: -98.8%

SMILES: CN(Cc1cccnc1)CC1CN(C(=O)C2CC2)Cc2nccn2C1 (stereo not given)
- cytotoxicity at 10 µM: -79.8%

SMILES: Cc1ccc(N2CC[C@@H]3[C@@H]2CCN3C(=O)Cc2cccs2)nn1
- cytotoxicity at 10 µM: -99.8%

SMILES: Cc1ccc(N2CC[C@H]3O[C@H](C(=O)NCc4ccco4)CC[C@H]32)nn1
- cytotoxicity at 10 µM: -71.9%

SMILES: c1ccc(CN2CCC3(CC2)CC(Oc2cccnc2)C3)nc1
- cytotoxicity at 10 µM: -111%

SMILES: Cc1cccc(CN2C(=O)CC[C@@H]3[C@H]2CCN3Cc2cccnc2)n1
- cytotoxicity at 10 µM: -74.6%

SMILES: Cc1cccc(C(=O)N2C[C@@H]3C(CC(=O)Nc4cccnc4)[C@@H]3C2)n1 (stereo not given in full)
- cytotoxicity at 10 µM: -0.39%

SMILES: O=C(CCc1n[nH]c2c1CCCC2)N1C[C@H]2CC[C@@H](C1)N(CC1CC1)C2
- cytotoxicity at 10 µM: -3.73%

SMILES: COc1ccnc(N2C[C@H]3CC[C@@H](C2)N(CC2CC2)C3)n1
- cytotoxicity at 10 µM: -0.65%
